High-throughput results: PubChem, several laboratories
In the library only some 2.3% were active in any assay of this set; here they are far more common.
STAT3 blocker: inhibitors of IL-6 induced STAT3 signaling; actives 0.89% (n = 190,000); inhibition, % at 5.5 µM; U3A cells, IL-6 STAT3-luciferase reporter, luminescence; host cell line lacks STAT1; AID 862;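 active = inhibition above the mean inhibition across all screened compounds plus 3 SD, cut at about 44% in these data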
STAT1 blocker: STAT1 signaling inhibition; NIH 3T3 STAT1-luciferase reporter, IFN-gamma, luminescence; inhibition, % at 5.5 µM; actives 0.35% (n = 200,000); AID 920;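 active = inhibition above a set limit, the mean inhibition across all tested compounds plus 3 SD, cut at about 34% in these data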
STAT3 act-1: activators of IL-6 induced STAT3 signaling. U3A cells, IL-6 STAT3-luciferase reporter, luminescence; 100% = signal with IL-6 EC80 alone. activation (% of control), % at 5.6 µM. actives 0.91% (n = 190,000). AID 871;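 active = activation above the screen-wide mean of compound activation plus 3 SD, cut at about 130% in these data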
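Material: STAT1-lacking human U3A cells, STAT3 luciferase reporter | Benchmarks: IL-6-only wells as 100% reference | Probe or stimulus: IL-6 (33 ng/mL) | Timing: Compound 1 h, then IL-6 6 h at 37 °C | Detection: Luminescence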
C8 TRAIL sens: caspase-8 TRAIL sensitization | NB7+C8 cells + TRAIL, ATPlite viability luminescence | inhibition (viability loss, TRAIL sensitization), % at 10 µM | actives 1% (n = 360,000);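 active = compounds causing at least 50% loss of cell viability in the single-dose screen, relative to plate controls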
HSP90 inh: blocks HSP90-mediated luciferase refolding in reticulocyte lysate; Rabbit reticulocyte lysate, luciferase refolding luminescence, 3 h; inhibition, % at 5.6 µM; actives 0.91% (n = 290,000); AID 1789;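 active = inhibition above the screen-wide mean plus 3 SD, computed separately per campaign, cut at about 16% in these data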;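 also: inhibitors lower the luminescence because luciferase stays unfolded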
PPC-1+TRAIL kill: compounds killing PPC-1 cancer cells with TRAIL present (potentiator screen, no TRAIL-free arm); actives 0.41% (n = 220,000); PPC-1 cells + TRAIL, ATPLite viability luminescence; cell killing (% activity), % at 4 µM or 5 µM;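 active = cell killing above 50% in the first pass at 4 µM, then a duplicate retest at 5 µM averaging 50% or more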
STAT3 act-2: confirmation of STAT3 signaling activators; shares compounds with STAT3 act-1; U3A STAT3-luciferase reporter, IL-6 potentiation, luminescence; U3A cells lack STAT1; 100 means same as IL-6 alone; potentiation (% of control), % at 5.7 µM; actives 64% (n = 1,200);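 active = percent activation of the STAT3 luciferase reporter above a set limit taken from the earlier primary screen, cut at about 130% in these data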
NFkB act STAT3ct: activates NF-kappaB, counter-screen to STAT3 activators. activation (% of control), % at 5.7 µM. actives 11% (n = 1,200). shares compounds with STAT3 act-1. human cells, NF-kappaB reporter activation; in the data active = activation above about 120%;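 also: reporter induced by TNF-alpha stimulation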
STAT1 act: STAT1 activation in STAT3 activator counter-screen; shares compounds with STAT3 act-1; NIH 3T3 STAT1-luciferase reporter, IFN-gamma, luminescence; activation (% of control), % at 5.7 µM; actives 13% (n = 1,200); AID 1318;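 active = activation above the solvent-only control well mean plus 3 SD, set per screening run, cut at about 120% in these data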
Of the large screens only hits and unclear results are named; the others gave an inactive call (follow-up assays come after a bar, where shown).

CCCNC(=O)Cn1c2ccccc2c2nc(=O)cc(C)n21	STAT3 act-1 169.9 | STAT3 act-2 158.3 | NFkB act STAT3ct inactive | STAT1 act inactive
Cc1ccc(-n2c(N)c(-c3nc4ccccc4n3C)sc2=S)cc1	STAT3 act-1 183 | STAT3 act-2 176 | NFkB act STAT3ct inactive | STAT1 act inactive
Cn1cnc([N+](=O)[O-])c1Oc1ccc2ccccc2c1	STAT3 act-1 138.8 | STAT3 act-2 133.1 | NFkB act STAT3ct inactive | STAT1 act inactive
O=C(NC1CCCCC1)c1cccc(N2C(=O)CCC2=O)c1	none (no result: STAT3 blocker, STAT1 blocker, STAT3 act-1, HSP90 inh, PPC-1+TRAIL kill)
CCCCCCCN1CCC(=O)N(CCO)CC1	none (no result: STAT3 blocker, STAT1 blocker, STAT3 act-1, PPC-1+TRAIL kill)
Cc1ccc2nc(SCc3nnc(-c4ccccc4Br)o3)[nH]c2c1	STAT3 act-1 139.6 | STAT3 act-2 inactive | NFkB act STAT3ct inactive | STAT1 act inactive
C=CCn1c(COc2ccc(CC)cc2)nnc1SC/C(O)=C(\C#N)c1nc2ccccc2[nH]1	STAT3 act-1 160 | STAT3 act-2 150 | NFkB act STAT3ct inactive | STAT1 act inactive
CC(=O)Nc1ccc(S(=O)(=O)NNC(=O)c2cc3c4ccccc4n(C)c3s2)cc1	STAT3 act-1 138.7 | STAT3 act-2 142.2 | NFkB act STAT3ct inactive | STAT1 act inactive
CCCCCOP(=O)(OCCCCC)C1(NS(=O)(=O)c2ccccc2)C=CC(=O)c2ccccc21 (centres undefined)	STAT3 act-1 136.9 | STAT3 act-2 inactive | NFkB act STAT3ct inactive | STAT1 act inactive
CC(C)(C)C(=O)Nc1nnc(SCC(=O)NCc2cccs2)s1	none
Cc1cc(-c2nc3c4c5c(sc4[nH]c(=O)n3n2)CCC5)c(C)o1	STAT3 act-1 151.3 | STAT3 act-2 134.3 | NFkB act STAT3ct inactive | STAT1 act inactive
Cc1cc(C)c(NC(=O)CS(=O)CC(=O)NCC2CCCO2)c(C)c1 (centres undefined)	STAT3 act-1 140 | STAT3 act-2 inactive | NFkB act STAT3ct inactive | STAT1 act inactive
Oc1ccccc1C1CC(c2cccs2)=NC(c2ccc(Cl)cc2)N1 (centres undefined)	STAT3 act-1 140 | STAT3 act-2 139 | NFkB act STAT3ct inactive | STAT1 act inactive
COc1cc(C(=O)N/N=C/C2CC=CCC2)cc(OC)c1OC (centres undefined)	STAT3 act-1 144.1 | STAT3 act-2 inactive | NFkB act STAT3ct inactive | STAT1 act inactive
CCN(C(=O)Nc1ccccc1)c1ccccc1	none
CCCNC(=O)C1(C)CCCN(C(=O)Cc2cccc(OC)c2)C1 (centres undefined)	none (no result: STAT3 blocker, STAT1 blocker, STAT3 act-1, HSP90 inh, PPC-1+TRAIL kill)
N/C(=N\OC(=O)c1cccc(Br)c1)c1ccccc1	STAT3 act-1 158, C8 TRAIL sens 89 | STAT3 act-2 152 | NFkB act STAT3ct 131 | STAT1 act 151
CCc1ccccc1NC(=O)C1CCCN1S(=O)(=O)c1ccc(-c2ccc(=O)[nH]n2)s1 (centres undefined)	none (no result: STAT3 blocker, STAT1 blocker, STAT3 act-1, PPC-1+TRAIL kill)
CN(O)/C=C1\C(=O)Nc2ccccc21	STAT3 act-1 142.4 | STAT3 act-2 inactive | NFkB act STAT3ct inactive | STAT1 act inactive
CCN(Cc1ccccc1)c1ccc(/C=C(\C#N)c2ccccn2)cc1	none
Cc1ccc(-n2nnnc2SCn2nnc3ccccc3c2=O)cc1	none
CCn1cc(C2=NOC(C(=O)Nc3cccc(C(C)=O)c3)C2)c(C)n1 (centres undefined)	none
Cc1cc(C)cc(OCc2ccc(C(=O)O)o2)c1	none
CCOC(=O)c1[nH]c2ccccc2c1NC(=O)C(C)(C)C	none
COc1ccccc1/C=N/NC(=O)C1=NNC(c2ccccc2)(c2ccccc2)C1	STAT3 act-1 149 (no result: C8 TRAIL sens) | STAT3 act-2 inactive | NFkB act STAT3ct inactive | STAT1 act inactive
COc1ccc(C2C(=O)c3ccccc3C2=O)cc1	none
